# Screening results as filed in PubChem BioAssay.
# PDI turbidity = blocks human protein disulfide isomerase activity. P07237. PDI insulin aggregation turbidity, A650, 90 min. inhibition, % at 10 µM. 350,000 compounds, 0.052% hits;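 active = mean inhibition across replicates of 30% or more, whatever share of single replicates reach that level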
# S100A4 MyoIIA = inhibitors of human S100A4 binding to myosin IIA peptide. AID 652163. 360,000 compounds, 0.14% hits. S100A4/TAMRA-MyoIIA peptide fluorescence polarization. P26447. inhibition, % at 10.7 µM;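 active = mean inhibition of at least 70% across replicates, with every replicate also reaching that level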
# Target sequence (P26447 whole entry, looked up): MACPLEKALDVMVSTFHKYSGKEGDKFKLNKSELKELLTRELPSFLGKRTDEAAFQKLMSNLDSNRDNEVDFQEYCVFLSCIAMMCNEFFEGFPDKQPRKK
#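 Material: S100A4 monomer protein / Buffer or medium: 50 mM HEPES pH 7.2, 10 mM CaCl2, 100 mM KCl / Times: 5 min incubation before reading / Benchmarks: neutral control DMSO, positive control TFP / Reagent: labelled myosin peptide probe, 5 nM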
# ERp5 block = blocks human ERp5 reductase activity on insulin | Q15084 | ERp5 insulin aggregation, absorbance 650 nm, 90 min | inhibition, % at 9.99 µM | 350,000 compounds, 0.05% hits | AID 651711;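 active = mean replicate inhibition above about 25%, with every replicate also reaching it, limit read from the data, passing the limit was not always enough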
# Target sequence (Q15084 whole entry, looked up): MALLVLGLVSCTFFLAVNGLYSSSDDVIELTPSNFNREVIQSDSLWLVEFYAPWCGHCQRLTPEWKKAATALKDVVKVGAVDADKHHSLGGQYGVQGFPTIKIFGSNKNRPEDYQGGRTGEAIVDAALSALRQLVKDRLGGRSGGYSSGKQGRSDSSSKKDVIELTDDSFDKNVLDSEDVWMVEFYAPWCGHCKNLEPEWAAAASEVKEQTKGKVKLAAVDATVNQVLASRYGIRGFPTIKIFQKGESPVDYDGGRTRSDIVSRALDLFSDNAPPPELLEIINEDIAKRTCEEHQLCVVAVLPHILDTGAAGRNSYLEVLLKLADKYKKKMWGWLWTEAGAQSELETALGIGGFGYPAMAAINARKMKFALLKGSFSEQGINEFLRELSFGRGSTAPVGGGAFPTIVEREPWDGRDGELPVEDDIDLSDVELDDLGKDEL
# ERAP1 inh = ERAP1 (human) enzyme inhibition. Q9NZ08. recombinant ERAP1, Leu-AMC fluorescence, 60 min. inhibition, % at 10.7 µM. 340,000 compounds, 0.15% hits. AID 652197;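 active = mean replicate inhibition of at least 30%, or all replicates individually reaching that 30% level; inactive = mean below 30% and not every replicate reaching it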;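 also: 0% = neutral control wells and 100% = L-leucinethiol positive control wells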
# FGF22 binding-1 = binders of recombinant human FGF22 by thermal shift; Q9HCT0; 340,000 compounds, 1.5% hits; AID 651658; SYPRO orange fluorescence; percent of sucrose octasulfate shift, DMSO zero; activity (Tm shift, normalised), % at 9.99 µM;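 active = mean Tm shift, scaled 0 neutral to 100 positive control, at about 1.3% or above, every replicate too, limit read from the data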
# FGF22 binding-2 = binders of human FGF22 by thermal shift. shares compounds with FGF22 binding-1. recombinant FGF22 thermal shift, SYPRO orange fluorescence. thermal shift activity, °C (ΔTm) at 38 µM. 1,000 compounds, 2% hits. AID 720646;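 active = fitted rise in melting shift crosses a set limit at or below the top valid dose tested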
# SYPRO no-protein = shows thermal shift signal without protein, FGF22 counter-screen; shares compounds with FGF22 binding-1; compound-only SYPRO orange thermal shift counter-screen, no protein; AC50, µM (highest dose often 38 µM); 1,000 compounds, 2% hits;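 active = rising signal whose fitted curve reaches the 0.54 level within the top valid dose, showing a melting point, actives reach about 13 µM in these data; inactive = the rest, including activity in the opposite direction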; also: value is where the raw curve crosses a fixed level and not half-maximal
# * = called active by the depositor; i = inactive; / = not tested or not shown; [ ] = another dose, or the depositor's remark. This excerpt belongs to a sample that is enriched for hits.
SMILES,PDI turbidity,S100A4 MyoIIA,ERp5 block,ERAP1 inh,FGF22 binding-1,FGF22 binding-2,SYPRO no-protein
O=C(O)c1cc(-c2ccc(/C=N/N3C(=O)C4C5C=CC(CC5)C4C3=O)o2)ccc1Cl (configuration not stated),6.6,3.9,2.1,-1.4,0.2,/,/
O=C(CCN1CCCCC1)N[C@@H]1CC[C@H](CCNS(=O)(=O)c2ccc(F)cc2)O[C@H]1CO,/,4.6,-8.1,1.6,1.7*,-0.187,i
CCNC(=O)OC[C@H]1O[C@H](C#Cc2ccc(C(C)(C)C)cc2)C=C[C@H]1O,/,-2.8,-1.6,-0.3,40.9,/,/
CCOC(=O)C1CCCN(C(=O)c2ccc3nc(-c4ccccc4)c(-c4ccccc4)nc3c2)C1 (configuration not stated),-0.8,-3.3,3.8,-2.9,0.0,/,/
Cn1c(=O)[nH]c(=O)c2c1nc(NCCCO)n2CCCc1ccccc1,-2.3,1.5,3.5,-0.3,0.2,/,/
Cc1ccccc1S(=O)(=O)NCC[C@@H]1CC[C@@H](NC(=O)Nc2cccc(Cl)c2)[C@@H](CO)O1,/,8.2,3.8,-2.6,1.3*,-0.071[42 µM],i
O=C(Nc1ccc([N+](=O)[O-])c(NC(=O)c2cccnc2)c1)c1cccnc1,-2.2,-39.5,3.0,3.0,0.1,/,/
Cc1ccccc1NCC(=O)N/N=C\C=C\c1cccc([N+](=O)[O-])c1,-6.1,-5.0,3.2,2.9,1.5*,-0.104,i
COc1ccc(NC(=O)N(C)C[C@H]2Oc3c(NC(=O)NC4CCCCC4)cccc3C(=O)N([C@H](C)CO)C[C@@H]2C)cc1,7.6,5.4,2.5,3.8,-0.1,/,/
CC(NC(=O)COC(=O)c1ccc(OCC2CCCO2)cc1)c1ccccc1Cl (configuration not stated),2.8,4.1,10.9,1.4,-0.1,/,/
CCN1C(=O)c2cccc3c(S(=O)(=O)Nc4ccc(O)c(C(=O)O)c4)ccc1c23,-8.5,-1.8,-1.0,2.1,8.4*,0.045,i
COC(=O)c1c(C)cc(O)cc1O,/,-15.7,6.7,-2.9,0.0,/,/
O=[N+]([O-])c1ccc(S(=O)(=O)Nc2nnc(C(F)(F)F)s2)cc1,-9.2,-1.0,4.0,0.7,1.5*,-0.06,i
COCC(=O)N1C[C@@H](C)[C@H](OC)CN(C)C(=O)c2ccc(NC(=O)NC(C)C)cc2OC[C@@H]1C,/,-0.8,-4.8,0.0,2.2*,0.032[42 µM],i
O=S(=O)(Nc1cc(Cl)ccc1-n1cncn1)c1ccc(F)cc1,-2.0,-3.0,-0.4,0.3,1.5*,-0.013,i
O=C(CN1C(=O)COc2ccccc21)NCCN1CCOCC1,7.7,0.2,-0.7,4.2,0.1,/,/
C[C@H](CO)N1C[C@H](C)[C@H](CN(C)S(C)(=O)=O)Oc2ncc(C#CC3CC3)cc2C1=O,/,5.5,0.4,2.9,-0.2,/,/
CC(C)c1ccc(NC(=O)Nc2nnc([C@H]3C[C@H](O)[C@@H](CO)O3)s2)cc1,-13.0,-2.1,3.5,-0.5,26.0*,0.057,i
CC(=O)c1ccc(NC(=S)N2CCCCCC2)cc1,3.9,3.7,0.2,2.9,0.0,/,/
O=C(C(=O)N1CCN(C/C=C/c2ccccc2)CC1)c1ccccc1,/,-4.5,-3.4,/,14.8*,0.073,i
CO[C@@H]1CN(C)C(=O)c2cc(NC(=O)NC(C)C)ccc2OC[C@@H](C)N(C)C[C@@H]1C,/,4.0,2.3,-1.1,37.2*,-0.047,i
OC(c1ccccc1)c1ccncc1 (configuration not stated),-1.7,0.8,-5.7,2.1,0.0,/,/
CCCCN(C(=O)c1ccc2c(c1)OCCO2)c1c(N)n(CCCC)c(=O)[nH]c1=O,1.9,-0.4,-4.0,2.1,21.4*,0.112,i
CCn1c2ccccc2c2cc(/C=N/NC(=O)c3ccncc3)ccc21,0.5,-4.2,-2.8,-3.9,1.5*,0.13,i
CCCCc1nnc(NC(=O)C2CCCO2)s1 (configuration not stated),-3.6,/,/,/,/,/,/
SMILES,PDI turbidity,S100A4 MyoIIA,ERp5 block,ERAP1 inh,FGF22 binding-1,FGF22 binding-2,SYPRO no-protein
O=C(COC(=O)CSc1ccc([N+](=O)[O-])cc1)NCCC1=CCCCC1,-5.0,6.9,9.5,3.7,5.5*,0.158,i
O=C(O)c1cccc(NS(=O)(=O)c2ccc(Cl)c(C(=O)Nc3cccc([N+](=O)[O-])c3)c2)c1,0.6,0.4,1.9,/,1.8*,-0.072,i
CCNc1c(NS(=O)(=O)c2ccc(Br)s2)c(=O)oc2ccccc12,-7.5,1.0,-2.1,1.6,1.8*,0.043,i
O=C(CC1SC(=O)NC1=O)Nc1ccc(Cl)cc1 (configuration not stated),-0.1,-3.4,0.9,0.2,6.2*,/,i
O=C(Nc1ccccc1)c1ccc(S(=O)(=O)N2CCCC2)cc1,-1.3,/,/,/,/,/,/
Cc1cc(=O)oc2c(CN3CCCCC3)c(O)c(Cl)cc12,-3.6,/,/,/,/,/,/
OC(COc1ccc2c(c1)OCO2)CN1CCN(c2ccccc2)CC1 (configuration not stated),3.4,1.3,2.3,8.2,0.4,/,/
COc1cccc(CNC(=O)C2(C)CCCCN2C)c1 (configuration not stated),0.1,33.5,6.1,-4.6,2.6*,-0.101,i
CCc1ccc(OCCNC(=O)c2ccco2)cc1,-4.6,-36.9,1.1,0.4,0.1,/,/
Cc1ccc(-c2ccc([C@H]3[C@@H](CO)N4C(=O)CN(C(=O)c5ccc(F)cc5)C[C@@H]34)cc2)cc1,/,0.3,-3.5,0.7,1.8*,0.118,i
O=C(c1ccccc1)N1CC(=O)N2[C@H](C1)[C@@H](c1ccc(C#CC3CC3)cc1)[C@@H]2CO,/,0.4,-4.7,4.3,1.8*,0.055[42 µM],i
C[C@H](CO)N1C[C@H](C)[C@H](CN(C)CC2CC2)OCCCC[C@H](C)Oc2ccc(NC(=O)CCC(F)(F)F)cc2C1=O,/,2.0,-10.3,0.1,0.2,/,/
COc1ccc(/C=N/NC(=O)c2ccc(COc3cccc4cccnc34)cc2)cc1O,-3.9,-13.3,4.3,-0.2,-0.2,/,/
CCn1c(O)c(C=NCc2ccccc2)sc1=S,12.1,8.9,-2.4,-0.3,2.9*,0.112,i
Cc1nc2ccc(C(=O)N/N=C/c3ccccc3O)cc2[nH]1,1.9,-4.9,-0.3,1.8,1.5*,0.001,i
C[C@H](CO)N1C[C@H](C)[C@H](CN(C)C(=O)Cc2cccnc2)Oc2ncc(C#CC3(O)CCCC3)cc2C1=O,/,2.2,-0.8,-0.5,-0.5,/,/
O=C(c1ccc2c3c(cccc13)CC2)C1CCCN(Cc2ccncc2)C1 (configuration not stated),8.7,-1.2,5.7,/,0.2,/,/
O=c1oc2c(CN3CCCCC3)c(O)ccc2cc1-c1nc2ccccc2[nH]1,7.7,-0.4,2.2,-11.1,0.0,/,/
